Compound activity deposited in PubChem by several laboratories.
Most compounds without a hit are left out; they make up all but 8.9% or so of the library.
b-catenin transl: modulators of beta-catenin nuclear translocation, primary screen, imaging, HeLa cells, immunofluorescence, high-content. 190,000 compounds, 0.3% hits. nuclear translocation activity, % at 5 µM;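 active means nuclear translocation activity above 50% at 5 µM, with a well cell count of 50 or more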;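 further: per-cell ratio of nuclear to cytoplasmic median beta-catenin stain intensity; plate controls were DMSO negative control for no effect and GSK-3 inhibitor IX positive control for full effect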
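System: HeLa cells, endogenous beta-catenin; compound dosing: 5 µM primary single dose, 0.1% DMSO, 0.02–20 µM confirmation series; incubation: 24 h compound exposure at 37°C, 5% CO2; signal: beta-catenin immunofluorescence imaging with DAPI; evaluation: % activation, nuclear-to-cytoplasmic median beta-catenin signal ratio per cell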
Dynein transport: inhibitors of GR-EGFP nuclear translocation, primary screen, dynein cargo transport inhibitor project, imaging, high-content, 3617.4 mouse cells | test concentration mostly 20 µM; stimulated with dexamethasone, 1 µM; hits give low values | AID 1381, 2008 | z-score, hits read low | 220,000 compounds, 0.47% hits;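 active means plate z-score of nuclear minus cytoplasmic receptor signal below a set negative limit, without overly bright fluorescence or cell loss, cut at about -3.5 in these data, passing the limit was not always enough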;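 further: z-score of nuclear minus cytoplasmic ring GR-EGFP intensity difference per well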
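Medium: Induction medium lacking tetracycline, stripped serum | Probe or stimulus: 1.0 µM final dexamethasone stimulus | Schedule: 48 h induction, then 1 h compound, then 30 min agonist, 37 °C | Signal: Automated 10x imaging of fixed Hoechst-stained cells | Evaluation: Per-cell GR-EGFP intensity, nucleus versus surrounding cytoplasmic ring, well-averaged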
HSV augment: enhancers of HSV replication in host cells, fold increase, host cell viability; AID 1956, 2009; maximum fold increase; HSV replication augmentation in cells; 220,000 compounds, 0.005% hits; in the data active means maximum fold increase above about 1.5; tested in PC3 cells
Lmaj promast: Leishmania major promastigote growth inhibition, primary screen. Leishmania major promastigotes, resazurin fluorescence viability. inhibition, % at 10 µM. 200,000 compounds, 9% hits. AID 1063, 2008; in the data active means inhibition above about 50%;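 further: promastigotes grown with compound for 44 hours at 28 °C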
MT stabilizer: microtubule stabilizers in HeLa cells, primary screen, imaging, high-content imaging; % tubulin-high responders, % at 10 µM; 200,000 compounds, 0.83% hits; HeLa tubulin immunostaining HCS, 24 h; share of cells brighter than vehicle mean+2SD;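 active means plate Z-score above 3 for both tubulin-high and condensed-nucleus cell shares, with cell loss under 80%, at 10 µM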;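 further: anti alpha tubulin signal scored within the nucleus-defined area of each cell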
The depositor's hits bear a star; i = inactive; ? = inconclusive; . = no result given.

SMILES	b-catenin transl	Dynein transport	HSV augment	Lmaj promast	MT stabilizer
CC(NCc1ccccc1Cl)C(O)c1ccccc1 (centres undefined)	0	1.1	i	3	2
COC(=O)c1c(C)[nH]c(C(=O)C(Cc2ccccc2)N(C)C)c1C (centres undefined)	-1	-0.66	i	100*	1
Cc1cccc(CN2CCCC(C(=O)c3cccc(OC(C)C)c3)C2)n1 (centres undefined)	1	0.036	i	60*	3
CCOc1ccc(N=Cc2c(O)n(-c3ccc(C)c(C)c3)c(=O)[nH]c2=O)cc1	0	3.6	i	.	.
CCCCn1c(N)c(C(=O)OCC2CCCO2)c2nc3ccccc3nc21 (centres undefined)	-3	2.1	i	100*	9
Cc1ccc(-c2nc3ccccc3c(=O)n2-c2ccncc2)cc1	-1	0.012	i	-4	4
CCOC(=O)c1sc(N=Nc2c(O)[nH]c(=O)[nH]c2=O)c(C(=O)OCC)c1C	.	1.1	i	59*	2
COc1ccc(-n2cnc3cc(C(=O)N4CCC5(CC4)OCCO5)ccc32)cc1	32	-0.79	i	-1	13*
COc1ccccc1CC1C(=O)C2CCN1CC2 (centres undefined)	-3	0.48	i	2	2
CN(C)c1ccc(CN2CC=C(c3ccc(F)cc3)CC2)cc1	3	1.3	i	96*	3
CCC1(CC)C(=O)N(C)C(=O)NC1=NC	-1	-0.31	i	.	.
COc1cccc(C(=O)C2CCCN(Cc3cnn(C(C)C)c3)C2)c1 (centres undefined)	1	-0.49	i	71*	3
CCc1nnc(NC(=O)CCc2nc(C3=CCN(C)CC3)no2)s1	-10	0.17	i	-4	4
C1=C(c2c[nH]c3ccccc23)CCN(Cc2ccccc2)C1	0	1.2	i	39	2
N=c1c2c(n(Cc3ccc(Cl)cc3Cl)c3c1CCC3)CCCC2	1	0.44	i	100*	2
COc1ccccc1CCNC1CCC(C)CC1 (centres undefined)	2	0.21	i	77*	4
COc1cc(N)c(Cl)cc1C(=O)NC1CN2CCC1CC2 (centres undefined)	0	.	i	.	.
O=C(c1ccc(C(F)(F)F)cc1)C1CCCN(Cc2ccc(CO)o2)C1 (centres undefined)	-1	0.16	i	88*	4
CC(C)N1CCN(c2ccc(O)cc2)CC1	-2	-0.011	i	56*	5
COc1c(C)cc(C(=O)C2CCCN(C3CCOCC3)C2)cc1C (centres undefined)	0	-0.14	i	97*	2
Cc1ccc(N2CCN(CCc3ccccc3)CC2)cc1	1	-0.91	i	84*	2
Cc1c(N=Cc2c(O)n(Cc3ccc(F)cc3)c(=O)[nH]c2=O)c(=O)n(-c2ccccc2)n1C	.	-0.81	i	-3	2
CCOC(=O)C1=C(N)OC2=C(C(=O)CC(C)(C)C2)C12C(=O)Nc1ccccc12 (centres undefined)	-1	0.58	i	-6	1
FC(F)(F)c1ccc2c(c1)nnn2C1CCN(Cc2nnnn2Cc2ccccc2)CC1	1	-1.1	i	-1	3
Cc1ccc(C(O)(C(=O)NNC(=O)CN2CCN(C)CC2)c2ccc(C)cc2)cc1	-1	-0.33	i	-6	2
SMILES	b-catenin transl	Dynein transport	HSV augment	Lmaj promast	MT stabilizer
O=C1NC(=O)N(c2ccc3c(c2)OCO3)C(=O)/C1=C/c1ccc(N2CCCCC2)o1	-3	0.28	?	7	3
O=C1OC(c2ccc(Br)cc2)=N/C1=C\N1CC2CC(C1)c1cccc(=O)n1C2 (centres undefined)	0	0.29	i	.	.
CN(C)C(Cc1ccccc1)C(=O)c1cccs1 (centres undefined)	-2	1.8	i	10	3
CCOC(=O)c1c(C)[nH]c(C(=O)C(C)N2CCCC2)c1C (centres undefined)	1	-0.78	i	-4	2
CCN(CC)c1ccc(C=C2C(=O)N(C)C(=S)N(C)C2=O)o1	.	-0.4	?	72*	2
CC(c1ccccc1F)n1cc(C(=O)Nc2ccc3nc[nH]c3c2)nn1 (centres undefined)	-2	1.3	i	72*	10
CC1CCN2c3nc4ccccn4c(=O)c3CC3(C(=O)N(C)C(=O)N(C)C3=O)C2C1 (centres undefined)	0	0.029	i	0	2
COc1ccccc1Cn1c(SCC(=O)C(C)(C)C)nc2cc(C(=O)N3CCC4(CC3)OCCO4)ccc2c1=O	-1	-0.72	i	57*	2
COc1cccc(C(=O)C2CCCN(Cc3ccon3)C2)c1 (centres undefined)	0	0.37	i	-7	2
CC(C)OC(=O)c1c(N)n(CC2CCCO2)c2nc3ccccc3nc12 (centres undefined)	0	0.096	i	52*	3
O=C(Nc1ccccc1)c1cc([N+](=O)[O-])ccc1N1CCNCC1	0	-0.93	i	-3	11
COc1ccc(C(=O)C2CCCN(Cc3ccccn3)C2)c(OC)c1 (centres undefined)	0	-0.82	i	-5	2
CN1CCC(OC(=O)C2c3ccccc3Oc3ccccc32)CC1	2	0.1	i	86*	4
Nc1cccc(N=Cc2c(O)n(Cc3ccc(F)cc3)c(=O)[nH]c2=O)c1	3	-0.62	i	4	3
O=C1/C(=C/c2ccc3c(c2)OCO3)N2CCC1CC2	-3	-0.38	i	-2	7
c1ccc(CN2CCN(Cc3ccc4c(c3)OCCO4)CC2)cc1	1	-0.67	i	80*	2
N#CCCn1cc(C(=O)Nc2ccc([N+](=O)[O-])cc2)c(-c2ccc3c(c2)OCCO3)n1	1	-0.28	i	21	5
OC(Cc1ccccc1)(c1ccccc1)C1CN2CCC1CC2 (centres undefined)	.	-0.51	i	92*	2
NNP(=O)(CC(=O)c1ccccc1)c1ccccc1 (centres undefined)	0	-0.3	i	.	.
O=C(c1cc(F)ccc1F)C1CCCN(Cc2cccc(Cl)c2)C1 (centres undefined)	0	-0.52	i	30	5
O=C1CN=C(c2cccs2)c2c(sc3c2CCCC3)N1	1	-0.32	i	15	54*
O[C@H]1[C@H](O)[C@@H](O)CN2CC[C@H](O)[C@H]12	.	-0.35	i	-7	3
COc1ccc(OC)c(N2C(=O)NC(=O)C3(Cc4cc(C)ccc4N(C)C3)C2=O)c1 (centres undefined)	-2	0.22	i	4	5
CC(C)CCOC(=O)c1c(N)n(CC2CCCO2)c2nc3ccccc3nc12 (centres undefined)	.	-0.43	i	100*	1
